Drawing on PubChem BioAssay AID463191 (Sanford-Burnham Center for Chemical Genomics, 2010), this text covers IC50 for 88 molecules.

The source made the active and inactive calls.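 The calls were made as follows: active = compounds whose mean IC50 across repeat dose response tests falls below a set limit; inactive = the rest.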

The assay has as its system AML12 mouse hepatocytes, BODIPY lipid droplet imaging. Briefly: potency against lipid droplet buildup in liver cells – imaging, AML12 mouse hepatocytes, high-content, dose response (AID 463191). The conditions noted are these: cells loaded with 100 µM oleic acid. A digest of the protocol: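 Test system: AML12 mouse hepatocyte cell line, lipid droplet imaging. Compound: Seven-point series from 32 to 0.5 µM, 0.32% DMSO. Incubation: cells grown about 20 h at 37 °C, then overnight compound exposure.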
`CCOc1ccc(CCNC(=O)COC(=O)c2ccc(OC)c(OC)c2OC)cc1OCC`: the IC50 – broadly, the concentration needed to halve the response being measured – is under 500 nM.
With `CCc1ccc(NC(=O)CSc2nnc(C)c(=O)n2N)cc1`, the IC50 was 1480 nM.
On to `CCc1ccc(NC(=O)CSc2nc3ccccc3nc2N2CCCC2)cc1`, for which the IC50 was 1940 nM.
In the case of `O=C(Cc1coc2ccc3ccccc3c12)NC1CCCc2ccccc21` (stereo not drawn) it was 4390 nM; in that of `CCCCn1c(N)c(-c2nc3ccccc3s2)c2c([N+](=O)[O-])nn(CC)c(=O)c21`, 9330 nM (inactive); in that of `COc1ccc(NC(=O)CSc2nc3ccccc3nc2N2CCCC2)cc1Cl`, 2850 nM.
The figure for `CCOc1ccc(C(C)NC(=O)Cc2ccccc2)cc1OCC` (stereo not drawn) is > 32000 nM (inactive).
The figure for `CCOc1ccc(NC(=O)CCSc2nc3c(c(CC)c2C#N)C(=O)CC(C)(C)C3)cc1` is 1770 nM; for `CCCCCCn1c(N2CCN(c3ccccc3)CC2)nc2c1c(=O)[nH]c(=O)n2C` it is 2460 nM; for `CCOc1ccc(CCNC(=O)CCC(=O)N2CCOc3ccc(C)cc32)cc1OCC` it is 1440 nM.
Take `COc1ccc(C(=O)CCC(=O)NCCc2c[nH]c3ccccc23)cc1OC`: the IC50 was 2120 nM.
For the molecule `CCOc1ccc(CCNC(=O)CCNC(=O)c2ccccc2Cl)cc1OCC`, the IC50 was 5880 nM (inactive).
In the case of `Cc1cc(C(=O)NC2CCCc3c2cnn3-c2ccc(C)c(C)c2)nc(C)n1` (stereo not drawn) it was 2810 nM.
In the case of `COc1ccc(C(C(=O)NC(C)(C)C)N(Cc2ccc(F)cc2)C(=O)CCC(=O)Nc2cc(C)on2)cc1` (stereo not drawn) it was 2040 nM.
In the case of `Cc1ccc(CNC(=O)c2ccc(N3CCC4(CC3)CC(c3ccccc3)=NO4)c(N)c2)cc1` it was 3450 nM; in that of `COc1cc(NC(=O)c2cccs2)c(OC)cc1NC(=O)CCC(=O)Nc1ccc2ncccc2c1`, 2230 nM.
Regarding `CCN(CC(=O)Nc1c(F)cccc1F)C(=O)CCCc1c[nH]c2ccccc12`, the IC50 was 1890 nM.
In the case of `COc1cccc(NC(=O)CCC(=O)Nc2cc(OC)c(NC(=O)c3cccs3)cc2OC)c1` it was 754 nM; in that of `Cc1cccc(NC(=O)[C@H](C)NC(=O)[C@@H]2Cc3ccccc3CN2C(=O)OC(C)(C)C)c1`, 1630 nM.
The figure for `CCOc1ccc(CCNC(=O)Nc2ccccc2)cc1OCC` is 583 nM.
In the case of `CCOc1ccc(CCNC(=O)COC(=O)/C=C/c2ccc(OC)c(OC)c2)cc1OCC` it was 1500 nM; in that of `CCOc1ccc(CCNC(=O)CSc2cc(=O)n(C)c3cc(Cl)ccc23)cc1OCC`, 708 nM.
`O=C(Nc1nc(-c2ccc(-c3ccccc3)cc2)cs1)C1CCCO1` (stereo not drawn): the 50% inhibitory concentration (IC50) is 2230 nM.
The figure for `CCOc1ccc(CCNC(=O)CCc2nc(-c3ccc(OC)cc3)no2)cc1OCC` is 782 nM; for `CCC(C)(C)NC(=O)C(c1sccc1C)N(Cc1ccco1)C(=O)c1csnn1` (stereo not drawn) it is 11900 nM (inactive).
Take `COc1ccc(C(C(=O)NC(C)(C)C)N(Cc2ccco2)C(=O)CCC(=O)Nc2cc(C)on2)cc1` (stereo not drawn): the IC50 was 4840 nM.
The figure for `COc1ccc(C(C(=O)NC(C)(C)C)N(Cc2ccc(C)cc2)C(=O)CCC(=O)Nc2cc(C)on2)cc1` (stereo not drawn) is 2300 nM; for `CCOc1ccc(CCNC(=O)COC(=O)c2cccnc2OCC)cc1OCC` it is 2290 nM; for `CCOc1ccc(C(=O)CCC(=O)NCC(=O)OCc2ccccc2)cc1OCC` it is 8000 nM (inactive).
In the case of `CCOc1ccc(CCNC(=O)COC(=O)/C=C/c2ccc(C)o2)cc1OCC` it was 7620 nM (inactive); in that of `CC(C)OC(=O)/C(=C/c1ccc2c(c1)c1ccccc1n2C)NC(=O)c1ccccc1`, 1800 nM.
As for `COc1ccc(C(C(=O)NC(C)(C)C)N(Cc2ccccc2)C(=O)CCC(=O)Nc2cc(C)on2)cc1` (stereo not drawn), the IC50 is 8980 nM (inactive).
In the case of `CCOc1ccc(NC(=O)CSc2nc3ccccc3nc2N2CCCC2)cc1` it was 1770 nM; in that of `CCOc1ccc(CCNC(=O)COC(=O)/C=C/c2ccc(OCC#N)c(OC)c2)cc1OCC`, 21000 nM (inactive); in that of `CCNC(=S)N1CCc2cc(OC)c(OC)cc2C1COc1ccc(F)cc1` (stereo not drawn), 2280 nM.
In the case of `CC1CC(C)CN(C(=O)c2ccc3c(c2NCCO)C(=O)c2ccccc2C3=O)C1` (stereo not drawn) it was 687 nM.
As to `CCOc1ccc(CCNC(=O)CS(=O)Cc2nc(-c3ccccc3C)oc2C)cc1OCC` (stereo not drawn), the IC50 was 5360 nM (inactive).
In the case of `COc1ccc2c(c1)c(CC(=O)Nc1ccc(C)cc1)c(C)n2C(=O)c1ccc(Cl)cc1` it was under 500 nM; in that of `CCOc1ccc(CN(C)C(=O)CNC(=O)Cc2cccc3ccccc23)cc1`, 566 nM.
The figure for `CCOc1ccccc1NC(=O)CCCNC(=O)Cn1cnc2sc(C)c(C)c2c1=O` is 7090 nM (inactive); for `CCOC(=O)c1ccc(S(=O)(=O)NCC(c2ccc(N(C)C)cc2)c2c[nH]c3ccccc23)cc1` (stereo not drawn) it is 927 nM.
The figure for `CCc1c(C#N)c(SCCC(=O)Nc2cccc(OC)c2)nc2c1C(=O)CC(C)(C)C2` is 1410 nM.
Consider `COc1ccc(OC)c(NC(=O)Cc2coc3ccc4ccccc4c23)c1`, for which the IC50 was 11400 nM (inactive).
On to `CCOc1ccc(CCNC(=O)/C=C/c2ccco2)cc1OCC`, for which the IC50 is 1050 nM.
In the case of `O=C(NCc1ccccc1)C(c1ccccc1F)N(C(=O)c1csnn1)C1CCCC1` (stereo not drawn) it was 3490 nM.
As for `CCC(C(=O)NCCc1ccccc1OC)n1nc(C)c2c(C)n(-c3ccccc3)nc2c1=O` (stereo not drawn), the IC50 was 3260 nM.
For the molecule `COc1cccc(NC(=O)CSc2nc3ccccc3nc2N2CCCC2)c1`, the IC50 is 5260 nM (inactive).
In the case of `CCOc1cc2c(cc1OCC)C(c1ccccc1)N(c1ccccc1)C(=O)C2` (stereo not drawn) it was 973 nM; in that of `CCOC(=O)c1ccc(NC(=O)CSc2nc3c(c(=O)n2-c2ccccc2OC)SCC3)cc1`, 1840 nM.
For `Cc1ccc(NC(=O)CSc2nc3ccccc3nc2N2CCCC2)cc1`, the IC50 was 2110 nM.
The figure for `CCOc1ccc(CCNC(=O)C2CC(=O)N(Cc3ccc(OC)cc3)C2)cc1OCC` (stereo not drawn) is 3810 nM.
In the case of `Cc1cccc(NC(=O)CSc2nc3ccccc3nc2N2CCCC2)c1` it was 5070 nM (inactive).
Turning to `Cc1ccc(-n2nc3c(=O)n(CC(=O)NCCCc4ccccc4)nc(C)c3c2C)cc1`, the IC50 was 4240 nM.
In the case of `CCOc1ccc(CCNC(=O)COC(=O)c2c(C)nn(-c3ccccc3)c2C)cc1OCC`, the IC50 was under 500 nM.
The figure for `CC1Cc2cc(S(=O)(=O)NCCC(=O)N(C)Cc3ccccc3)ccc2N1C(=O)C1CC1` (stereo not drawn) is 7520 nM (inactive); for `CCOc1ccc2nc(NC(=O)CSc3nc4ccccc4c(=O)n3Cc3ccco3)sc2c1` it is 620 nM; for `COc1ccc(OC)c(CCNC(=O)C(C)n2nc(C)c3c(C)n(-c4ccc(C)cc4)nc3c2=O)c1` (stereo not drawn) it is 1590 nM.
As to `COc1ccc(C2(c3ccc(OC)cc3)NC(=O)N(CC(=O)Nc3ccccc3C)C2=O)cc1`, the IC50 is 1520 nM.
In the case of `CCOc1ccc(C(C)NC(=O)Cc2ccccc2F)cc1OCC` (stereo not drawn) it was 6250 nM (inactive); in that of `CCc1c(C#N)c(SCCC(=O)Nc2ccc(OC)cc2)nc2c1C(=O)CC(C)(C)C2`, 5310 nM (inactive); in that of `COc1ccc(CC(=O)Nc2oc(-c3ccccc3)c(-c3ccccc3)c2C#N)cc1OC`, 1260 nM.
The figure for `Cc1cc(C(=O)NC2CCCc3c2cnn3-c2cccc(C)c2C)c(C)o1` (stereo not drawn) is 2230 nM; for `Cc1cc(C)cc(NC(=O)CCC(=O)Nc2cc(C)on2)c1` it is 7620 nM (inactive).
In the case of `COc1cccc(CNC(=O)CCCc2c[nH]c3ccccc23)c1` it was 6600 nM (inactive); in that of `CCOc1ccc(CC(=O)Nc2ccc(NC(=O)c3ccco3)cc2)cc1OCC`, 2350 nM; in that of `CCOc1ccc(CCNC(=O)CCS(=O)(=O)c2ccc(OC)cc2)cc1OCC`, 2720 nM.
Turning to `CCC(C)(C)NC(=O)C(c1ccc(OC)cc1)N(Cc1ccccc1)C(=O)CCC(=O)Nc1cc(C)on1` (stereo not drawn), the IC50 was 3420 nM.
Take `O=C(CSCC(=O)N1CCCc2ccccc21)Nc1nc(-c2ccccc2)cs1`: the IC50 is 4240 nM.
For the molecule `COc1ccc(CNC(=O)CN2C(=O)NC(C)(c3cccc4ccccc34)C2=O)cc1OC` (stereo not drawn), the IC50 is 2320 nM.
Take `CCOC(=O)N1CCN(C(=O)CSCC(=O)Nc2nc(-c3ccc(-c4ccccc4)cc3)cs2)CC1`: the IC50 is 14200 nM (inactive).
In the case of `CC(=O)Nc1ccc(-c2csc(NC(=O)Cc3cccc(F)c3)n2)cc1` it was 1800 nM.
The figure for `CCOc1cc2c(cc1OCC)C(c1ccccc1OC)OC(=O)C2` (stereo not drawn) is > 32000 nM (inactive); for `c1ccc(-c2csc(NNC3=NCCCCC3)n2)cc1` it is 702 nM; for `O=C(NCc1ccc2c(c1)OCO2)c1cc(-c2ccccc2)c(N2CCOCC2)s1` it is 715 nM.
On to `CCOc1ccc(CCNC(=O)CCC(=O)N2CCSc3ccccc32)cc1OCC`, for which the IC50 is under 500 nM.
In the case of `Cc1cccc(NC(=O)CSc2nnc(C)c(=O)n2N)c1` it was 6650 nM (inactive); in that of `CCOc1ccc(CCNC(=O)CN2CCN(Cc3ccc(F)cc3)C2=O)cc1OCC`, 1830 nM.
The figure for `c1cc2c(cc1-c1csc(NNC3=NCCCCC3)n1)OCCO2` is 1070 nM; for `COc1ccc(C(=O)OCC(=O)NC(C)CCc2ccccc2)cc1OC` (stereo not drawn) it is 11700 nM (inactive); for `CCOc1ccc(CCNC(=O)CCC(=O)N2CCOc3ccccc32)cc1OCC` it is 830 nM.
The figure for `CCOc1ccc(CCNC(=O)Cn2nc(C)c3c(C)n(-c4ccccc4)nc3c2=O)cc1OCC` is under 500 nM; for `CC(C)(C)c1ccc(-c2csc(NNC3=NCCCCC3)n2)cc1` it is 2090 nM; for `CCOc1ccc(CCNC(=O)CCS(=O)(=O)c2ccc(Br)cc2)cc1OCC` it is 3270 nM.
Take `CCOc1ncccc1C(=O)OC(C)C(=O)Nc1ccc(CC)cc1` (stereo not drawn): the IC50 was 2640 nM.
The figure for `CCOc1ccc(CCNC(=O)c2cc3sc(Cl)cc3n2C)cc1OCC` is under 500 nM; for `CCOc1ccc(CCNC(=O)Nc2cccc(OC)c2)cc1OCC` it is under 500 nM; for `O=C1C(NS(=O)(=O)c2ccccc2)=C(N2CCN(c3ccc(F)cc3)CC2)C(=O)c2ccccc21` it is 1780 nM.
In the case of `CC(Sc1nnc(Nc2ccccc2)s1)C(=O)Nc1nc(-c2ccccc2)cs1` (stereo not drawn) it was 5770 nM (inactive).
